Data taken from article PMC4482135 (Organometallics, 2015).
“And” between values parts separate entries of the source, which are not always exact repeats. Identical values can stand only once. Like-named read-outs stand apart in the source and are kept apart here.

Key:
[1] = tested on: A549 human lung carcinoma cells; assay: In vitro growth inhibition; format: cell-based; conditions: read-out: IC50 values, A549; 24 h drug exposure, 72 h recovery, SRB assay
How it was run: (§1)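 Cells seeded at 5000 per well and preincubated 48 h drug-free at 310 K. Media: RPMI-1640 (A2780), DMEM (A549, MCF7) or McCoy's 5A (HCT116), each with 10% FCS. Test compound stocks made in 5% DMSO with saline/medium 1:1, then serially diluted in medium. Exposure 24 h, PBS wash, then 72 h recovery. SRB absorbance read at 470 nm against untreated control. IC50 (50% growth inhibition) from duplicates of triplicates in two independent experiments.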

[2] = tested on: A2780 human ovarian carcinoma cells; assay: In vitro growth inhibition; format: cell-based; conditions: read-out: IC50 values, A2780; 24 h drug exposure, 72 h recovery, SRB assay
How it was run: as §1

[3] = tested on: A2780 ovarian carcinoma cells; assay: Cellular-iridium accumulation in A2780 cells by ICP-MS; format: cell-based, human; conditions: for cellular-Ir accumulation: 24 h exposure at equipotent (IC50) concentrations, no recovery, ICP-MS
How it was run: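 A2780 cells, 1.5 × 10^6 per well, preincubated 24 h drug-free at 310 K in humidified 5% CO2. Then 24 h exposure to test complex. Cells trypsinised, counted and pelleted; pellets digested overnight in 73% HNO3 at 353 K, then diluted to 5% HNO3. 193Ir measured by ICP-MS (no-gas mode, duplicate readings, 0–100 ppb calibration). Triplicates in two independent experiments.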

[4] = Relative hydrophobicity by RP-HPLC; format: physicochemical; conditions: C18, H2O/MeCN with 50 mM NaCl; longer tR = more hydrophobic
How it was run: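 RP-HPLC on C18 column (150 × 4.6 mm, 5 μm). A = H2O with 50 mM NaCl; B = H2O/MeCN 1:1 with 50 mM NaCl. Gradient starts at 20% B, reaches 100% B at 15 min, holds to 40 min, returns to 20% B by 42 min; run 57 min. Flow 1 mL min–1, detection 254 nm. Samples ca. 100 μM in 10% MeOH/90% H2O with 50 mM NaCl. tR from duplicates of triplicate runs.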

[5] = tested on: HCT116 human colon carcinoma cells; assay: In vitro growth inhibition; format: cell-based; conditions: read-out: IC50 values, HCT-116; 24 h drug exposure, 72 h recovery, SRB assay
How it was run: as §1

[6] = tested on: MCF7 human breast carcinoma cells; assay: In vitro growth inhibition; format: cell-based; conditions: read-out: IC50 values, MCF-7; 24 h drug exposure, 72 h recovery, SRB assay
How it was run: as §1

[7] = tested on: A2780 human ovarian carcinoma cells; conditions: read-out: IC50 values, A2780; previously reported complexes; ref [4b]; cited from earlier work
[8] = Catalytic oxidation of NADH to NAD+ by UV-visible spectroscopy; conditions: complex 2.5 μM, NADH 69, 103, 146 μM, 310 K, pH 7.5
How it was run: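 Test complex fixed at 2.5 μM with NADH at 69, 103 or 146 μM, in 5 mM Na2HPO4/NaH2PO4 buffer pH 7.5 (0.5% MeOH/99.5% H2O), 310 K, 24 h. NADH loss followed by UV–vis at 339 nm (εNADH = 6220 cm–1 M–1). Rate constant k taken from first-order kinetic plots in [NADH].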

[9] = tested on: A2780 human ovarian cancer cells; assay: Cellular-iridium distribution in A2780 cells; format: cell-based; conditions: IC50 concentrations
[10] = tested on: 9-methyladenine (9-MeA); assay: Binding to nucleobase 9-methyladenine by 1H NMR; conditions: co-incubation with equimolar 9-EtG and 9-MeA, 310 K, pH* 7.4
How it was run: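 Competition run: test complex (ca. 500 μM) with equimolar 9-EtG and 9-MeA in 26.7% MeOD-d4/73.3% D2O at 310 K, pH* 7.4. 1H NMR (600 MHz) recorded 15 min and 24 h after nucleobase addition. Percentage bound to each nucleobase calculated from 1H NMR peak integrations.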

[11] = tested on: 9-ethylguanine (9-EtG); assay: Binding to nucleobase 9-ethylguanine by 1H NMR
How it was run: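 Test complex (ca. 500 μM) and 9-EtG (ca. 500 μM), about 1:1, in 26.7% MeOD-d4/73.3% D2O with 4 mM NaCl, so the complex is mainly the Ir–Cl form. Held at 310 K, pH* 7.4. 1H NMR (600 MHz) recorded 15 min and 24 h after nucleobase addition. Adduct percentage taken from 1H NMR peak integrations.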

| Compound | IC50 [1] [µM] | IC50 [2] [µM] | cellular-Ir accumulation [3] | tR by RP-HPLC (relative hydrophobicity) [4] | IC50 [5] [µM] | IC50 [6] [µM] | also measured |
| --- | --- | --- | --- | --- | --- | --- | --- |
| Cc1c(C)c(C)[c-](C)c1C.Oc1c[c-]c(-c2ccccn2)cc1.[Cl-].[Ir+3] [Complex 11, [(η^5-Cp*)Ir(2-(4′-hydroxyphenyl)pyridine)Cl]] | 56.67 ± 0.04 | 47.3 ± 0.1 | 1.58 ng Ir × 10^6 A2780 cells and 1.6 ng Ir × 10^6 A2780 cells and 1.6 ± 0.1 ng Ir × 10^6 A2780 cells | 15.11 min and 15.1 min and 15.11 ± 0.03 min | 29.3 ± 0.8 | 28.6 ± 0.9 | – |
| N.N.[Cl][Pt][Cl] [cisplatin, reference compound] | 3.5 ± 0.2 | 1.2 ± 0.2 | – | – | 5.2 ± 0.3 | 7 ± 0.1 | – |
| Cc1c(C)c(C)[c-](C)c1C.Fc1ccc[c-]c1-c1ccccn1.[Cl-].[Ir+3] [Complex 1, [(η^5-Cp*)Ir(2-(2′-fluorophenyl)pyridine)Cl]] | 10.36 ± 0.07 | – | – | – | 3.7 ± 0.3 | 9.6 ± 0.4 | – |
| Cc1c(-c2ccccc2)c(C)[c-](C)c1C.[Cl-].[Ir+3].[c-]1ccccc1-c1ccccn1 (stereo not shown) [Complex 17, [(η^5-Cp^xPh)Ir(2-phenylpyridine)Cl]] | – | – | – | – | – | – | IC50 [7]: 2.14 ± 0.5 µM |
| Cc1c(C)c(C)[c-](C)c1C.Fc1ccc(-c2[c-]cccc2)nc1.[Cl-].[Ir+3] [Complex 4, [(η^5-Cp*)Ir(2-phenyl-5-fluoropyridine)Cl]] | – | – | 11.1 ± 0.1 ng Ir × 10^6 A2780 cells | 18.60 ± 0.02 min | – | – | average rate constant k, first-order with respect to [NADH] [8]: 4.03 × 10^–4 min^–1; iridium in cell membrane and particulate fractions [9]: 17.9%; iridium in cytoskeletal fraction [9]: 6.1%; iridium in cytosol fraction [9]: 69.2%; iridium in nuclear fraction [9]: 6.7%; binding to 9-MeA in the presence of 9-EtG (competitive binding) [10]: 5–10%; binding to 9-EtG in the presence of 4 mM NaCl ([11]; 4 mM NaCl (Ir-Cl species), after 15 min): 100%; binding to 9-EtG in the presence of 4 mM NaCl ([11]; 4 mM NaCl (Ir–Cl species), after 24 h, 310 K): 100% |
| Cc1c(C)c(C)[c-](C)c1C.Oc1ccc(-c2[c-]cccc2)nc1.[Cl-].[Ir+3] [Complex 12, [(η^5-Cp*)Ir(2-phenyl-5-hydroxypyridine)Cl]] | – | 13.3 ± 0.88 | 10.2 ng Ir × 10^6 A2780 cells and 10.2 ± 0.2 ng Ir × 10^6 A2780 cells | 17.8 min and 17.8 ± 0.2 min | – | – | fold cellular-iridium accumulation relative to isomer 11 ([3]; A2780 cells, IC50 concentrations): 6 times |
